Where “and” joins values, the source holds several entries; their conditions need not be identical. Equal values may be shown once.
Test system: HEK-293T
Assay: Multiplex assay against HEK293T;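 as to Population Tubulin-Different-Phenotype (%): share of the cells with healthy nuclei that show this phenotype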
Format: toxicity, cell-based
Details: human
Method in brief: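 With compound added, live cells were imaged on a CQ1 microscope at 37°C and 5% CO2; staining with Hoechst33342, BioTracker Green Microtubule Cytoskeleton Dye, MitoTracker Red and Annexin V Alexa Fluor 680 had been done at seeding. The CellPathfinder machine-learning gating scheme split cells into Hoechst high-intensity objects or normal cells, normal cells into healthy, pyknosed or fragmented nuclei, and pyknosed cells into mitotic or apoptotic. The tubulin, mitochondrial-mass and membrane-permeability phenotypes are per cents of healthy-nucleus cells.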

[1] = 12 h, 1 µM, compound concentration 1 uM, replicate 1
[2] = 12 h, 1 µM, compound concentration 1 uM, replicate 2
[3] = 12 h, 10 µM, compound concentration 10 uM, replicate 1
[4] = 12 h, 10 µM, compound concentration 10 uM, replicate 2
[5] = 24 h, 1 µM, compound concentration 1 uM, replicate 1
[6] = 24 h, 1 µM, compound concentration 1 uM, replicate 2
[7] = 24 h, 10 µM, compound concentration 10 uM, replicate 1
[8] = 24 h, 10 µM, compound concentration 10 uM, replicate 2
[9] = 48 h, 10 µM, compound concentration 10 uM, replicate 1
[10] = 48 h, 10 µM, compound concentration 10 uM, replicate 2

## CNC(=O)c1nn(C)c2c1C(C)(C)Cc1cnc(Nc3ccc(N4CCN(C)CC4)cc3)nc1-2 [MILCICLIB]
[1]
  Population Apoptotic (%): 28%
  Population Fragmented Nuclei (%): 17%
  Population Healthy Nuclei (%): 41%
  Population Hoechst High Intensity Objects (%): 21%
  Population Membrane Permeable-Phenotype (%): 9%
  Population Mitochondria Different-Phenotype (%): 25%
  Population Mitotic Cells (%): 71%
  Population Normal (%): 78%
  Population Pyknosed Nuclei (%): 40%
  Population Tubulin-Different-Phenotype (%): 82%
  Total Cell Count: 581
[2]
  Population Apoptotic (%): 23%
  Population Fragmented Nuclei (%): 2%
  Population Healthy Nuclei (%): 83%
  Population Hoechst High Intensity Objects (%): 9%
  Population Membrane Permeable-Phenotype (%): 3%
  Population Mitochondria Different-Phenotype (%): 64%
  Population Mitotic Cells (%): 76%
  Population Normal (%): 90%
  Population Pyknosed Nuclei (%): 14%
  Population Tubulin-Different-Phenotype (%): 98%
  Total Cell Count: 860
[3]
  Population Apoptotic (%): 29% and 75% and 67%
  Population Healthy Nuclei (%): 36% and 49%
  Population Hoechst High Intensity Objects (%): 18% and 11% and 13%
  Population Mitochondria Different-Phenotype (%): 39% and 100% and 98%
  Population Mitotic Cells (%): 70% and 24% and 32%
  Population Normal (%): 81% and 88% and 86%
  Population Pyknosed Nuclei (%): 38% and 43%
  Population Tubulin-Different-Phenotype (%): 79% and 97%
  Total Cell Count: 581 and 226 and 425
[4]
  Population Fragmented Nuclei (%): 6% and 3% and 2%
  Population Hoechst High Intensity Objects (%): 6% and 8% and 9%
  Population Membrane Permeable-Phenotype (%): 12% and 10% and 4%
  Population Mitochondria Different-Phenotype (%): 87% and 90% and 57%
  Population Mitotic Cells (%): 40% and 30% and 79%
  Population Normal (%): 93% and 91% and 90%
  Population Tubulin-Different-Phenotype (%): 91% and 100% and 99%
[5]
  Population Apoptotic (%): 43%
  Population Fragmented Nuclei (%): 21%
  Population Healthy Nuclei (%): 33%
  Population Hoechst High Intensity Objects (%): 19%
  Population Membrane Permeable-Phenotype (%): 7%
  Population Mitochondria Different-Phenotype (%): 64%
  Population Mitotic Cells (%): 56%
  Population Normal (%): 80%
  Population Pyknosed Nuclei (%): 45%
  Population Tubulin-Different-Phenotype (%): 78%
  Total Cell Count: 556
[6]
  Population Apoptotic (%): 34%
  Population Fragmented Nuclei (%): 2%
  Population Healthy Nuclei (%): 82%
  Population Hoechst High Intensity Objects (%): 9%
  Population Membrane Permeable-Phenotype (%): 2%
  Population Mitochondria Different-Phenotype (%): 81%
  Population Mitotic Cells (%): 65%
  Population Normal (%): 90%
  Population Pyknosed Nuclei (%): 14%
  Population Tubulin-Different-Phenotype (%): 98%
  Total Cell Count: 887
[7]
  Population Apoptotic (%): 55% and 82% and 67%
  Population Healthy Nuclei (%): 32% and 22% and 44%
  Population Hoechst High Intensity Objects (%): 19% and 13%
  Population Membrane Permeable-Phenotype (%): 10% and 2%
  Population Mitochondria Different-Phenotype (%): 63% and 100% and 98%
  Population Mitotic Cells (%): 44% and 17% and 32%
  Population Normal (%): 80% and 86%
  Population Pyknosed Nuclei (%): 42% and 69% and 48%
  Population Tubulin-Different-Phenotype (%): 80% and 91%
  Total Cell Count: 565 and 241 and 453
[8]
  Population Fragmented Nuclei (%): 6% and 3% and 4%
  Population Hoechst High Intensity Objects (%): 6% and 7%
  Population Membrane Permeable-Phenotype (%): 6% and 4%
  Population Mitochondria Different-Phenotype (%): 92% and 95% and 77%
  Population Normal (%): 93% and 92%
  Population Tubulin-Different-Phenotype (%): 94% and 95% and 98%
[9]
  Population Apoptotic (%): 87% and 71%
  Population Fragmented Nuclei (%): 14%
  Population Healthy Nuclei (%): 17% and 42%
  Population Hoechst High Intensity Objects (%): 13% and 11%
  Population Membrane Permeable-Phenotype (%): 0%
  Population Mitochondria Different-Phenotype (%): 100% and 99%
  Population Mitotic Cells (%): 12% and 28%
  Population Normal (%): 86% and 88%
  Population Pyknosed Nuclei (%): 68% and 49%
  Population Tubulin-Different-Phenotype (%): 92%
  Total Cell Count: 263 and 534
[10]
  Population Apoptotic (%): 86% and 89%
  Population Fragmented Nuclei (%): 6% and 7%
  Population Healthy Nuclei (%): 21% and 15%
  Population Hoechst High Intensity Objects (%): 12% and 9%
  Population Membrane Permeable-Phenotype (%): 2%
  Population Mitochondria Different-Phenotype (%): 91%
  Population Mitotic Cells (%): 13% and 10%
  Population Normal (%): 87% and 90%
  Population Pyknosed Nuclei (%): 71% and 76%
  Population Tubulin-Different-Phenotype (%): 85% and 70%
  Total Cell Count: 182 and 236

## CC(=O)O[C@H]1C(=O)[C@@]2(C)[C@H]([C@H](OC(=O)c3ccccc3)[C@]3(O)C[C@H](OC(=O)[C@H](O)[C@@H](NC(=O)c4ccccc4)c4ccccc4)C(C)=C1C3(C)C)[C@]1(OC(C)=O)CO[C@@H]1C[C@@H]2O [PACLITAXEL]
[1]
  Population Apoptotic (%): 21% and 24%
  Population Fragmented Nuclei (%): 12% and 13%
  Population Healthy Nuclei (%): 71% and 68%
  Population Hoechst High Intensity Objects (%): 10% and 14%
  Population Membrane Permeable-Phenotype (%): 4%
  Population Mitochondria Different-Phenotype (%): 3% and 4%
  Population Mitotic Cells (%): 78% and 75%
  Population Normal (%): 89% and 85%
  Population Pyknosed Nuclei (%): 15% and 18%
  Population Tubulin-Different-Phenotype (%): 2%
[2]
  Population Apoptotic (%): 7% and 10%
  Population Fragmented Nuclei (%): 10% and 8%
  Population Healthy Nuclei (%): 85% and 87%
  Population Hoechst High Intensity Objects (%): 1%
  Population Membrane Permeable-Phenotype (%): 1% and 0%
  Population Mitochondria Different-Phenotype (%): 5%
  Population Mitotic Cells (%): 92% and 89%
  Population Normal (%): 98%
  Population Pyknosed Nuclei (%): 3% and 4%
[3]
  Population Apoptotic (%): 23% [middle of 4 runs]
  Population Fragmented Nuclei (%): 15% and 13% and 11% and 10%
  Population Healthy Nuclei (%): 69% and 72% and 76% and 75%
  Population Hoechst High Intensity Objects (%): 11% and 7% and 8%
  Population Membrane Permeable-Phenotype (%): 8% and 5% and 4%
  Population Mitochondria Different-Phenotype (%): 5% and 4% and 3%
  Population Mitotic Cells (%): 80% and 77% and 72% and 76%
  Population Normal (%): 88% and 92% and 91%
  Population Pyknosed Nuclei (%): 14% [middle of 4 runs]
  Population Tubulin-Different-Phenotype (%): 2% and 3%
[4]
  Population Apoptotic (%): 12% and 6% and 9%
  Population Fragmented Nuclei (%): 8% and 14%
  Population Healthy Nuclei (%): 86% and 81% and 85%
  Population Hoechst High Intensity Objects (%): 1% and 3% and 2%
  Population Membrane Permeable-Phenotype (%): 1% and 0%
  Population Mitochondria Different-Phenotype (%): 7%
  Population Mitotic Cells (%): 87% and 93% and 90%
  Population Normal (%): 98% and 96% and 97%
  Population Pyknosed Nuclei (%): 4% and 3%
  Population Tubulin-Different-Phenotype (%): 4% and 1%
[5]
  Population Apoptotic (%): 10% and 29%
  Population Fragmented Nuclei (%): 12% and 13%
  Population Healthy Nuclei (%): 79%
  Population Hoechst High Intensity Objects (%): 7% and 8%
  Population Membrane Permeable-Phenotype (%): 8% and 7%
  Population Mitochondria Different-Phenotype (%): 2% and 4%
  Population Mitotic Cells (%): 89% and 70%
  Population Normal (%): 92% and 91%
  Population Pyknosed Nuclei (%): 8% and 7%
  Population Tubulin-Different-Phenotype (%): 2% and 4%
[6]
  Population Apoptotic (%): 7%
  Population Fragmented Nuclei (%): 24% and 32%
  Population Healthy Nuclei (%): 73% and 65%
  Population Hoechst High Intensity Objects (%): 3% and 4%
  Population Membrane Permeable-Phenotype (%): 5% and 3%
  Population Mitochondria Different-Phenotype (%): 1% and 0%
  Population Mitotic Cells (%): 92%
  Population Normal (%): 96% and 95%
  Population Pyknosed Nuclei (%): 1%
[7]
  Population Apoptotic (%): 22% [middle of 4 runs]
  Population Fragmented Nuclei (%): 15% [middle of 4 runs]
  Population Healthy Nuclei (%): 80% and 78% and 81% and 79%
  Population Hoechst High Intensity Objects (%): 5% and 3% and 6%
  Population Membrane Permeable-Phenotype (%): 10% and 7%
  Population Mitochondria Different-Phenotype (%): 2% and 3%
  Population Mitotic Cells (%): 77% and 76% and 82% and 79%
  Population Normal (%): 94% and 96% and 93%
  Population Pyknosed Nuclei (%): 4% and 5% and 6% and 7%
  Population Tubulin-Different-Phenotype (%): 4% and 5%
[8]
  Population Fragmented Nuclei (%): 30% [middle of 4 runs]
  Population Healthy Nuclei (%): 73% and 69% and 60% and 67%
  Population Hoechst High Intensity Objects (%): 4%
  Population Membrane Permeable-Phenotype (%): 3% and 2%
  Population Mitochondria Different-Phenotype (%): 1% and 0%
  Population Mitotic Cells (%): 87% and 96% and 93% and 98%
  Population Normal (%): 95%
  Population Pyknosed Nuclei (%): 1% and 2%
  Population Tubulin-Different-Phenotype (%): 2%

From ChEMBL document CHEMBL4689842, “EUbOPEN Chemogenomics Library wave 1” (2021)
